These results are taken from ChEMBL document CHEMBL4513216, “Probing the Open Global Health Chemical Diversity Library for Multistage-Active Starting Points for Next-Generation Antimalarials” (ACS Infect Dis, 2020).

The data set in a line: Toxicity liver stage against HepG2, at 10uM. The data set is classed as cell-based. More on the design: test concentration 10 uM, cell line HepG2-A16-CD81EGFP. As to conditions: human, HepG2-A16-CD81EGFP cells; read-out: INHIBITION
The method, boiled down:
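Uninfected HepG2-A16-CD81EGFP cells, 3 × 10^3 per well, 1536-well, plated on prespotted compound at 10 μM final, parasite-free screening media added to match infected plates; puromycin 10 μM positive, DMSO 0.5% negative; run in parallel with 48 h PbLuc assay at 37 °C, 5% CO2; viability by CellTiter-Glo luminescence, normalized to controls.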

Structures are written as SMILES.

Turning to `Cc1ncc(CNC(=O)CCc2ccccc2F)c(C2CCCN2C)n1` (configuration not stated), the cytotoxicity at 10 µM is -7.55%.
Take `O=C(O)c1c[nH]c2cc(NS(=O)(=O)c3ccc(Cl)cc3F)ccc12`: the cytotoxicity at 10 µM was -1.2%.
To `Cn1ccnc1CN(CCO)C(=O)c1nc2ccccc2s1` belongs 4.46%; to `COCc1ncn2c1CN(C(=O)c1cnc3ccccc3c1)CC2`, -2.39%.
For the compound `CC(O)(CNS(=O)(=O)Cc1ccon1)c1ccsc1` (configuration not stated), the cytotoxicity at 10 µM turned out to be 2.76%.
With `Cn1cnnc1S(=O)(=O)C1CCN(S(=O)(=O)c2ccc(F)c(Cl)c2)CC1`, the cytotoxicity at 10 µM is -7.2%.
Turning to `O=C(CCC1CCCO1)NCCCO` (configuration not stated), the cytotoxicity at 10 µM came out at 11.2%.
As to `CCc1ccc(C2CCCN2C(=O)CNC(=O)CCC(C)C)o1` (configuration not stated), the cytotoxicity at 10 µM is -10.2%.
Regarding `CCc1cc(CN(C)C(=O)CN2CC(Cc3ccccc3)CC2=O)on1` (configuration not stated), the cytotoxicity at 10 µM is -0.28%.
Consider `CCn1nc(C)c2ncnc(NCCCN3CCOCC3)c21`, for which the cytotoxicity at 10 µM came out at 2.06%.
To `CCc1nc(CN2CCCN(C(=O)c3cc(C)on3)CC2)cs1` belongs -7.81%; to `CCOCC(=O)N1C[C@@H]2CC[C@H]1CN(C(=O)c1ccncc1)C2`, 0.0793%.
With `O=C(c1ccco1)N1Cc2cnn(CC3CC3)c2C(COCC2CC2)C1` (configuration not stated), the cytotoxicity at 10 µM was 4.04%.
Next, `Nc1nonc1C(=O)N1Cc2ccccc2OC2(CCOCC2)C1`: -29.5%.
Next, `O=C(CN1CCOCS1(=O)=O)NCc1ccccc1`: 1.09%; `COCCSc1ccc(C(C)NC(=O)Nc2cccnc2)cc1` (configuration not stated): 12.3%; `Cc1nnc(NCCc2coc(-c3ccccc3)n2)c(C#N)c1C`: -14.3%.
As for `CCOCCCNC(=O)c1cc(C(C)C)nc(N2CCCCCC2)n1`, the cytotoxicity at 10 µM came to 8.53%.
For the compound `CC(C)CSc1ccc(-n2cccn2)nn1`, the cytotoxicity at 10 µM is -218%.
Next, `Fc1cccc(-c2nnn3c2COC(CNc2ncccn2)C3)c1` (configuration not stated): -65.3%; `Cc1cc(CN2C[C@@H]3CCCO[C@@H]3[C@H](NS(C)(=O)=O)C2)no1`: 11.5%; `Cc1noc(C)c1CS(=O)(=O)C(C)C(=O)N(C)c1ccccc1` (configuration not stated): -1.58%.
For the compound `CCn1ncc2c1CCCC2NCc1cc(Cl)c(OC)c(OC)c1` (configuration not stated), the cytotoxicity at 10 µM was found to be 24.4%.
Take `CCN(CC1CN(CC2CCC2)CCO1)c1cccnn1` (configuration not stated): the cytotoxicity at 10 µM came out at 2.82%.
To `CC(C)(C)c1cnc(CN2CCC(c3ccnn3CCO)CC2)o1` belongs -3.15%.
On to `CC(C)CC(NC(=O)c1ccn(C)c(=O)c1)c1ccccc1` (configuration not stated), for which the cytotoxicity at 10 µM is -6.76%.
As to `Cc1cc(C)n(CC2CCCN2CC(=O)N(C)Cc2ccco2)n1` (configuration not stated), the cytotoxicity at 10 µM is -12.2%.
Regarding `O=C1NCCN2CCN(C(=O)NCCc3ccccc3)CC12` (configuration not stated), the cytotoxicity at 10 µM was 17.6%.
For the compound `CC(Cn1cccn1)NCc1nc(-c2ccccn2)no1` (configuration not stated), the cytotoxicity at 10 µM was -5.17%.
Next, `O=C(NCC1CCOCC1)[C@H]1C[C@@H]2CCN(Cc3ccncc3)C[C@@H]2O1`: -14.1%; `O=S1(=O)c2ccccc2OCC2(CCN(CCO)CC2)CN1CC1CC1`: 0.864%.
As to `Cc1cc(CN2C[C@@H]3CCCO[C@@H]3[C@H](Nc3ccccn3)C2)no1`, the cytotoxicity at 10 µM was -4.72%.
For the compound `CC(C)(NCc1ccc(C#N)cc1)c1ccc2c(c1)OCO2`, the cytotoxicity at 10 µM was found to be 2.3%.
For the compound `O=C(c1cc2cc(F)ccc2[nH]1)N1CCCCC1Cn1cccn1` (configuration not stated), the cytotoxicity at 10 µM is -8.91%.
Next, `Cc1cc(NC(=O)NCC(C)O)n(C)n1` (configuration not stated): 1.69%.
Next, `NC(=O)CC1CCCN(C(=O)NCC2(c3cccs3)CCCC2)C1` (configuration not stated): 1.9%; `COc1cnc(CN2CC(=O)N(c3ccc(C)cc3)CC2C)cc1O` (configuration not stated): 4.01%; `O=C(NCc1cnc2n1CCN(c1ncc(F)cn1)CC2)C1CCC1`: -0.881%.
On to `Cc1nnc(CN2CCC(Oc3ccc(C)c(C)c3)CC2)o1`, for which the cytotoxicity at 10 µM came out at 7.27%.
For `Cc1ccc(-c2nn(-c3cccc(F)c3)cc2CN(CCO)CCO)o1`, the cytotoxicity at 10 µM came to 8.43%.
As to `CNC(=O)NC(=O)CN1CCN(c2ccc(C(=O)OC)cc2)CC1C` (configuration not stated), the cytotoxicity at 10 µM was -1.98%.
For the compound `O=C(O)c1csc(NCCc2ccccc2)n1`, the cytotoxicity at 10 µM was found to be 0.501%.
As to `O=C(O)CCCNC(=O)N1CCc2c([nH]c3ccc(Cl)cc23)C1`, the cytotoxicity at 10 µM turned out to be 8.13%.
For the compound `CC(C)[C@@H]1CN(C(=O)NCCc2ccccc2)C[C@H]1NS(=O)(=O)N(C)C`, the cytotoxicity at 10 µM worked out at 3.08%.
To `COCCN1C(=O)[C@]2(CC[C@@H]3CN(S(=O)(=O)CC(C)C)C[C@@H]32)N=C1C` belongs -69.3%; to `CCN1CCN(C2CCN(Cc3ncc(C(C)(C)C)o3)CC2)C1=O`, 2.05%; to `CC(=O)N1CCN(CCNS(=O)(=O)c2cccc(F)c2)CC1`, 6.99%.
For the compound `O=C(c1ccco1)N1C[C@@H]2CN(c3ccccn3)C[C@@H]2C1`, the cytotoxicity at 10 µM was -1.27%.
Next, `O=C(Cc1c[nH]c2ncccc12)NCC(O)c1ccsc1` (configuration not stated): 5.46%.
As to `Cc1nc2ccc(C(=O)N3CC[C@H](O)[C@@H](N4CCOCC4)CC3)cc2[nH]1`, the cytotoxicity at 10 µM was -8.32%.
As to `O=C(CCNC(=O)c1ccoc1)NCc1ccccc1F`, the cytotoxicity at 10 µM is 1.76%.
As for `Cc1cc(C(=O)NC(C)Cc2ccccc2Cl)n(C)n1` (configuration not stated), the cytotoxicity at 10 µM was 2.8%.
Consider `CCC(Oc1ccccc1)c1nn2c(CN(CC)CC)nnc2s1` (configuration not stated), for which the cytotoxicity at 10 µM stood at 4.91%.
Consider `Cc1cc(CN(C)C(C(=O)O)c2ccc(C(C)(C)C)cc2)on1` (configuration not stated), for which the cytotoxicity at 10 µM is -6.36%.
Next, `c1ccc(CO[C@@H]2C[C@H]3CN(c4ncccn4)CCN3C2)nc1`: -7.49%.
Next, `CN(C)CCN1CC2(CCC1=O)CCN(C(=O)c1ccn(C)n1)CC2`: -11%; `COc1cc(C(=O)NC(CC(=O)O)c2cccs2)cc(Cl)c1OC` (configuration not stated): 4.31%.
Turning to `Cn1cc(-c2ncnc3c2CCN(C(=O)c2cnccn2)CC3)cn1`, the cytotoxicity at 10 µM amounted to 6.93%.
As for `CCC(C)N(Cc1cccnc1)C(=O)c1ccc(NS(=O)(=O)CC)cc1` (configuration not stated), the cytotoxicity at 10 µM was 7.1%.
Take `CCOC(=O)N1CCNC(c2cccs2)C1` (configuration not stated): the cytotoxicity at 10 µM is -147%.
In the case of `CCc1nc(C2CCCN(C(=O)c3ccc(F)cc3)C2)no1` (configuration not stated), the cytotoxicity at 10 µM was -40.5%.
To `CC(Cn1cncn1)NCCN1CCc2ccccc21` (configuration not stated) belongs -3.21%; to `Nc1cc(-c2c[nH]nc2C2CCCCN2C(=O)C2CCCC2)ccn1` (configuration not stated), 12%; to `Cc1cc(C2CCCN(Cc3cccnc3)C2)n[nH]1` (configuration not stated), 9%.
Regarding `CN(CC(=O)Nc1cc(C(F)(F)F)c[nH]c1=O)Cc1ccccc1`, the cytotoxicity at 10 µM came to 12%.
To `O=C1CCc2cc(-c3csc(CCN4CCCC4=O)n3)ccc2N1` belongs -6.64%; to `CCn1cncc1Cn1cccc(C(F)(F)F)c1=O`, -20.7%; to `Cc1nn(C)c(C)c1C1CCCN1Cc1nc(C)c2ccccc2n1` (configuration not stated), -3.9%.
As for `CCc1nc(N)nc(NCc2cnn3cccnc23)c1C`, the cytotoxicity at 10 µM amounted to 52.5%.
As for `Cc1ncsc1C(=O)Nc1ccccn1`, the cytotoxicity at 10 µM was found to be 11.3%.
For `Cc1nn(C)c2cnn(Cc3ccc(C(=O)N4CCN(C)CC4)o3)c12`, the cytotoxicity at 10 µM worked out at 14.3%.
Turning to `CCN(Cc1cnn(CC)c1)C(=O)CN1C(=O)CCc2ccccc21`, the cytotoxicity at 10 µM was -2.17%.
For the compound `COc1ccc(CCN2CCOC(Cn3nc(C)nc3C)C2)cc1` (configuration not stated), the cytotoxicity at 10 µM was determined as 2.29%.
Consider `CCOc1ccc(NC(=O)Nc2cc(N3CCCCC3)ncn2)cc1`, for which the cytotoxicity at 10 µM is 2.21%.
Take `Cc1nc(C2CCCN2Cc2nccn2CC(F)(F)F)no1` (configuration not stated): the cytotoxicity at 10 µM was -16.5%.
Turning to `COc1cccc(-c2noc(C3CCN(Cc4cccs4)C3)n2)c1` (configuration not stated), the cytotoxicity at 10 µM is -0.192%.
On to `Cc1cc(CNc2cc(Cl)ccc2OCCS(C)(=O)=O)no1`, for which the cytotoxicity at 10 µM is -2.27%.
Take `CCn1cnnc1CNc1nc(C)nc2scc(CC(C)C)c12`: the cytotoxicity at 10 µM is -3.17%.
Next, `Cc1cc(CNC(=O)C2CCC(=O)N(Cc3ccccc3F)C2)on1` (configuration not stated): -5.26%.
To `O=C(CCOc1cccc(Cl)c1)N1CCN(c2cnccn2)CC1` belongs -0.284%; to `Cc1cccc(-c2noc([C@@H]3Cc4nc[nH]c4CN3)n2)c1`, 0.442%; to `Cc1noc(NC(=O)c2ccccc2)n1`, -0.269%.
Turning to `NS(=O)(=O)c1cccnc1Nc1cccc(Cl)c1Cl`, the cytotoxicity at 10 µM was -2.19%.
For the compound `Cn1cccc1C(=O)NCc1cnc2n1CCN(CC1CCOCC1)C2`, the cytotoxicity at 10 µM is -105%.
With `CSCCC(=O)N1CCCC(c2nccn2Cc2ccncc2)C1` (configuration not stated), the cytotoxicity at 10 µM was 9.33%.
Take `O=C(O)c1c(-c2ccncc2)ncc2c1CCN(CC1CCOC1)C2` (configuration not stated): the cytotoxicity at 10 µM is -100%.
In the case of `Cc1cc(N2Cc3cnc(CC(C)C)nc3C2)nc(N)n1`, the cytotoxicity at 10 µM was -5.64%.
For `Cn1ccc(-c2cc(C(=O)N3CCC(C(N)=O)CC3)c3ccccn23)n1`, the cytotoxicity at 10 µM is -105%.
For `O=C(NCCCNc1cccnc1)c1ccc2nccn2c1`, the cytotoxicity at 10 µM is -42.4%.
Consider `NC(=O)c1ccc(C2CCCN2C(=O)Cn2nc3ccccc3n2)s1` (configuration not stated), for which the cytotoxicity at 10 µM was 9.15%.
In the case of `O=C(NC[C@]1(O)CN(Cc2ccccc2F)C[C@H]1O)c1cscn1`, the cytotoxicity at 10 µM is -12%.
For the compound `O=C(COC1CCCC1)NS(=O)(=O)c1ccc2c(c1)OCCCO2`, the cytotoxicity at 10 µM was -15.3%.
Consider `CNc1oc(-c2ccc(S(=O)(=O)N(C)C)o2)nc1C#N`, for which the cytotoxicity at 10 µM was -5.96%.
`COc1ccccc1CN(Cc1cccc(C)c1)C(=O)[C@@H](N)CC(=O)O`: the cytotoxicity at 10 µM was -47.7%.
`CCN1C(=O)C2(CCN(CCN(C)C)CC2)c2ccccc21`: the cytotoxicity at 10 µM was -112%.
Next, `CC(C)Cc1noc(CN2CCN(CCO)CC2)n1`: -1.22%; `NC(=O)C1CCN(CCc2ccc(NCc3ccoc3)cc2)CC1`: -26.2%.
